In data set [1] the target is T1, Wee1-like protein kinase (Homo sapiens, UniProt P30291). Briefly: Binding affinity to wild type N-terminal GST-tagged human WEE1 catalytic domain (215 to 646 residues) expressed in baculovirus expression system measured after 1 hr by TR-FRET assay. A general note: TR-FRET usually uses a lanthanide donor and a delayed reading to cut background.
The nature of data set [2]: Clearance in mouse microsomes. In kind it is ADME, Microsome.
Data set [3] deals with T1, Wee1-like protein kinase. The data set is described as follows: Inhibition of WEE1 in human NCI-H1299 cells assessed as reduction in Cdc2 phosphorylation at Tyr15 residue measured after 6 hrs by ELISA. Type of data set: cell-based. On the technique in general: An ELISA detects its analyte on a solid surface through an enzyme-linked reagent.
Another data set has as its system NCI-H1299. Briefly: Antiproliferative activity against human NCI-H1299 cells after 72 hrs by cell titer glo assay. Type of data set: functional, cell-based. The following applies: NCI-H1299, 72 h. In general terms: ATP-based viability assays read luminescence as a measure of living cells.
A short description of data set [4]: Half life in iv dosed mouse. Type of data set: ADME, organism-based. The conditions noted are these: in vivo.
The nature of data set [5]: AUC in po dosed mouse. Type of data set: ADME, organism-based. The conditions noted are these: in vivo.
A short description of data set [6]: Clearance in iv dosed mouse. The following applies: in vivo. Type of data set: ADME, organism-based.
The subject of data set [7] is MX1. Briefly: Antitumor activity against BRCA1/p53 deficient human MX1 cells xenografted in SCID mouse assessed as tumor growth inhibition at 25 mg/kg/day, po administered every other 2 days for 4 times starting 24 days post-tumor innoculation and measured twice weekly. Type of data set: functional, organism-based.
Data set [8] deals with MX1. Briefly: Potentiation of irinotecan-induced antitumor activity against BRCA1/p53 deficient human MX1 cells xenografted in SCID mouse assessed as tumor growth inhibition at 25 mg/kg/day, po administered every other 2 days for 4 times starting from 24 days post-tumor innoculation and measured twice weekly relative to control. Type of data set: functional. The conditions noted are these: read-out: TGI. Put shortly: (§1)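 MX-1 brei (homogenized tumour cell suspension) was injected subcutaneously into the flank of SCID mice. Treatment started at tumour volume ~350 mm³, with dosing beginning on day 24. Arms were vehicle, irinotecan 10 mg/kg/day Q4Dx4, or irinotecan 10 mg/kg/day Q4Dx4 plus test agent 25 mg/kg/day QD, 2 days on/2 days off, for 4 cycles. Tumour volumes were measured twice weekly.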

The nature of data set [9]: Oral bioavailability in mouse. The conditions noted are these: in vivo. Type of data set: ADME, organism-based.
Data set [10] deals with MX1. Briefly: Potentiation of irinotecan-induced antitumor activity against BRCA1/p53 deficient human MX1 cells xenografted in SCID mouse assessed as tumor growth delay at 25 mg/kg/day, po administered every other 2 days for 4 times starting 24 days post-tumor innoculation and measured twice weekly relative to irinotecan. Type of data set: functional. In outline: as §1

The subject of data set [11] is MX1. Briefly: Potentiation of irinotecan-induced antitumor activity against BRCA1/p53 deficient human MX1 cells xenografted in SCID mouse assessed as tumor growth inhibition at 25 mg/kg/day, po administered every other 2 days for 4 times 24 days post-tumor innoculation and measured twice weekly for 43 days in presence relative to irinotecan. Type of data set: functional. The following applies: read-out: TGI. Put shortly: as §1

The record followed here is ChEMBL document CHEMBL4387719, “Investigation of biaryl heterocycles as inhibitors of Wee1 kinase” (Bioorg Med Chem Lett, 2019).

Each structure is given as a SMILES string. Activity calls are given as the source filed them. The calls are words filed in the database; no cut-off is given here.

T1 sequence (P30291 whole entry, the tested form may be a part): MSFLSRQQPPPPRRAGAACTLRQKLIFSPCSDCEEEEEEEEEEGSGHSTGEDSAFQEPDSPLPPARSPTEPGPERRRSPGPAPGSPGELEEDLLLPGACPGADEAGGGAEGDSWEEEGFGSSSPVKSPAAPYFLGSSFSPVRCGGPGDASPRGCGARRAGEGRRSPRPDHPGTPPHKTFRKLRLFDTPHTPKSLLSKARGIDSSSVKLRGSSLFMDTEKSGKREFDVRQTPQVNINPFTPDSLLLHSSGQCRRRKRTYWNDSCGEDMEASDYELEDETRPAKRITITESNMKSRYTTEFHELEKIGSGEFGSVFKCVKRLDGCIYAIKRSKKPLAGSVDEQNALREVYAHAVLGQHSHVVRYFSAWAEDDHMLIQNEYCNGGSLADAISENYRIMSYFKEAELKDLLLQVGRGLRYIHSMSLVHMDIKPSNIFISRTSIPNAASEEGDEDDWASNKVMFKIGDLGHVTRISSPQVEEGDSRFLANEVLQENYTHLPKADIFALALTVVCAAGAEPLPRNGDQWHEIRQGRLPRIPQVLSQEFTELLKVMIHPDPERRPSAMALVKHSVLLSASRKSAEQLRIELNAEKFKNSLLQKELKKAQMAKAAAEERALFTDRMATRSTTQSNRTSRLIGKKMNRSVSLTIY

Consider `CN1Cc2cc(Nc3ncc4c(=O)c(-c5c(Cl)cccc5Cl)c[nH]c4n3)ccc2C2(CC2)C1`, for which the affinity on Wee1-like protein kinase [1], expressed as Ki, was 0.6 nM. Moreover, the CLint scaled in data set [2] is 532 mL/min/kg. Also, the EC50 on Wee1-like protein kinase [3] came out at 29 nM; in the data set with NCI-H1299, 330 nM.

`CN1CCN(c2ccc(Nc3ncc4c(=O)c(-c5c(Cl)cccc5Cl)cn(CC(C)(C)O)c4n3)cc2)CC1` had a Ki on Wee1-like protein kinase [1] of 0.2 nM. The CLint scaled in [2] was 482 mL/min/kg. The EC50 is 4020 nM at Wee1-like protein kinase [3] and more than 10000 nM in the data set on NCI-H1299.

Compound `CN1Cc2cc(Nc3ncc4c(=O)n(-c5c(Cl)cccc5Cl)cc(C(F)F)c4n3)ccc2C2(CC2)C1` displayed a Ki on Wee1-like protein kinase [1] of 0.6 nM. Further, the CLint scaled in [2] was 753 mL/min/kg. In addition, the EC50 at Wee1-like protein kinase [3] was determined as 18 nM; in the data set on NCI-H1299 it was 140 nM.

Turning to `C=Cc1cn(-c2c(Cl)cccc2Cl)c(=O)c2cnc(Nc3ccc4c(c3)CN(C)CC43CC3)nc12`, the affinity on Wee1-like protein kinase [1], expressed as Ki, was 0.3 nM. In addition, the intrinsic clearance (CLint scaled) in data set [2] is 463 mL/min/kg. Besides, the EC50 was determined as 21 nM at Wee1-like protein kinase [3] and 80 nM with NCI-H1299.

With `CN1Cc2cc(Nc3ncc4c(=O)c(-c5c(Cl)cccc5Cl)cn(C5CC5)c4n3)ccc2C2(CC2)C1`, the CLint scaled in [2] was 458 mL/min/kg. Also, the EC50 at Wee1-like protein kinase [3] came out at 31 nM; with NCI-H1299, 390 nM.

`CN1Cc2cc(Nc3ncc4c(=O)n(-c5c(F)cccc5Cl)c5nccn5c4n3)ccc2C(C)(C)C1` gave an inhibition constant (Ki) on Wee1-like protein kinase [1] of 1.1 nM. The same compound gave a CLint scaled in [2] of 635 mL/min/kg.

As to `CN1CCN(c2ccc(Nc3ncc4c(=O)c(-c5c(Cl)cccc5Cl)cn(C)c4n3)cc2)CC1`, the intrinsic metabolic clearance (CLint scaled) in [2] was 270 mL/min/kg. Moreover, the values for the EC50 at Wee1-like protein kinase [3] and in the data set with NCI-H1299 were 79 nM and 520 nM, respectively.

In turn, `CN1Cc2cc(Nc3ncc4c(=O)n(-c5c(Cl)cccc5Cl)cc(CO)c4n3)ccc2C2(CC2)C1` gave a CLint scaled in data set [2] of 320 mL/min/kg. Also, the EC50 at Wee1-like protein kinase [3] stood at 25 nM; in the data set with NCI-H1299, 60 nM.

The compound `CN(C)CCn1cc(-c2c(Cl)cccc2Cl)c(=O)c2cnc(Nc3ccc(N4CCN(C)CC4)cc3)nc21` yielded a Ki at Wee1-like protein kinase [1] of 24.4 nM. This compound also showed a CLint scaled in [2] of 1970 mL/min/kg. Further, the EC50 on Wee1-like protein kinase [3] was 2850 nM; in the data set with NCI-H1299 it was 7650 nM.

Regarding `CN1CCN(c2ccc(Nc3ncc4c(=O)c(-c5c(Cl)cccc5Cl)cn(C5COC5)c4n3)cc2)CC1`, the intrinsic metabolic clearance (CLint scaled) in data set [2] was 582 mL/min/kg. Besides, the figures for the EC50 on Wee1-like protein kinase [3] and in the data set on NCI-H1299 were 324 nM and 1720 nM, respectively.

Compound `CN1Cc2cc(Nc3ncc4c(=O)c(-c5c(Cl)cccc5Cl)cn(C)c4n3)ccc2C2(CC2)C1` gave a half-life in data set [4] of 2.7 h. Besides, on Wee1-like protein kinase [1], the Ki turned out to be 0.3 nM. The same compound registered an AUC in data set [5] of 6.2 µM·h. Also, the clearance in data set [6] is 25 mL/min/kg. Also, the TGI result in the data set on MX1 [7] is “Active”. In addition, the CLint scaled in data set [2] was 413 mL/min/kg. Further, the inhibition in vivo at 25 mg/kg/day with MX1 [8] was determined as 88%; in the data set on MX1 [11], 57%. The bioavailability in [9] is 44%. Moreover, the figures for the EC50 on Wee1-like protein kinase [3] and with NCI-H1299 were 11 nM and 100 nM, respectively. Besides, in the data set on MX1 [10], the Activity turned out to be 48%.

On Wee1-like protein kinase [1], `CN1CCN(c2ccc(Nc3ncc4c(=O)c(-c5c(Cl)cccc5Cl)cn(C5CC5)c4n3)cc2)CC1` came in with an inhibitory constant (Ki) of 1 nM. In [2], this compound had a CLint scaled of 582 mL/min/kg. Moreover, the results for the EC50 at Wee1-like protein kinase [3] and with NCI-H1299 were 22 nM and 460 nM, respectively.

As to `Cc1cn(-c2c(Cl)cccc2Cl)c(=O)c2cnc(Nc3ccc4c(c3)CN(C)CC43CC3)nc12`, the Ki on Wee1-like protein kinase [1] stood at 0.5 nM. The compound further showed a CLint scaled in [2] of 727 mL/min/kg. The EC50 was found to be 28 nM at Wee1-like protein kinase [3] and 130 nM in the data set with NCI-H1299.

In the case of `CCn1cc(-c2c(Cl)cccc2Cl)c(=O)c2cnc(Nc3ccc4c(c3)CN(C)CC43CC3)nc21`, the results for the half-maximal effective concentration (EC50) at Wee1-like protein kinase [3] and in the data set with NCI-H1299 were 19 nM and 210 nM, respectively.

In the case of `CN1CCN(c2ccc(Nc3ncc4c(=O)c(-c5c(Cl)cccc5Cl)cn(-c5ccccc5)c4n3)cc2)CC1`, on Wee1-like protein kinase [1], the Ki turned out to be 0.2 nM. In addition, the EC50 on Wee1-like protein kinase [3] worked out at 246 nM; in the data set on NCI-H1299 it was 500 nM.

In general, Ki refers to a measure of affinity in units of concentration, obtained from inhibition or displacement. Low readings indicate higher affinity, high ones lower affinity. Broadly, the CLint scaled is the rate of metabolic loss divided by the concentration. Higher therefore signals faster metabolism. What is called EC50 is the midpoint of the concentration-response curve. As usually defined, the half-life is the time in which the quantity being followed falls by half. A low value points to fast loss. Usually AUC stands for the area under the concentration-time curve, a measure of exposure. Higher therefore signals more exposure. One may read the clearance as a measure of how efficiently the substance is removed, as volume per time. As a reminder, the bioavailability is dose-corrected exposure relative to a reference, in per cent.
